bCat nuc transl: beta-catenin nuclear translocation modulation; nuclear translocation activity, % at 5 µM; HeLa beta-catenin nuclear translocation, immunofluorescence imaging; hit rate 0.3% among 190,000;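 active = nuclear translocation activity above 50% at 5 µM, with a well cell count of 50 or more; inconclusive = wells under 50 cells across six images, flagged as toxic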;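 also: per-cell ratio of nuclear to cytoplasmic median beta-catenin stain intensity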
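Test system: HeLa cells, endogenous beta-catenin; Compound: single 5 µM dose plus 0.02–20 µM confirmation series; Times: compound exposure 24 h at 37°C; Signal: fluorescence imaging of beta-catenin antibody stain plus DAPI; Read-out: % activation, nuclear-to-cytoplasmic median beta-catenin signal ratio per cell.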
MT stabilize HCS: microtubule stabilization, imaging screen | HeLa tubulin immunostaining HCS, 24 h; share of cells brighter than vehicle mean+2SD | % tubulin-high responders, % at 10 µM | hit rate 0.83% among 200,000 | AID 2205;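 active = plate Z-score above 3 for both tubulin-high and condensed-nucleus cell shares, with cell loss under 80%, at 10 µM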;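 also: anti alpha tubulin signal scored within the nucleus-defined area of each cell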
HSV augment: HSV replication enhancement; maximum fold increase; hit rate 0.005% among 220,000; HSV replication augmentation in cells, fold increase; in the data active = maximum fold increase above about 1.5; inconclusive = no clear call, values can overlap the other calls; tested in PC3 cells
ROMK primary: modulates human ROMK potassium channel activity | AID 1918 | B-score at 10 µM | P48048 | hit rate 2% among 130,000 | Tet-inducible ROMK, thallium flux fluorescence; actives lie on both sides;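 active = signal ratio slope over the read window, or its plate-corrected B-score, at least 3 SD from the plate mean, either direction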;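 also: B-score of the F/F0 ratio slope over 7 to 12 s after thallium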
Target sequence (P48048 whole entry, looked up): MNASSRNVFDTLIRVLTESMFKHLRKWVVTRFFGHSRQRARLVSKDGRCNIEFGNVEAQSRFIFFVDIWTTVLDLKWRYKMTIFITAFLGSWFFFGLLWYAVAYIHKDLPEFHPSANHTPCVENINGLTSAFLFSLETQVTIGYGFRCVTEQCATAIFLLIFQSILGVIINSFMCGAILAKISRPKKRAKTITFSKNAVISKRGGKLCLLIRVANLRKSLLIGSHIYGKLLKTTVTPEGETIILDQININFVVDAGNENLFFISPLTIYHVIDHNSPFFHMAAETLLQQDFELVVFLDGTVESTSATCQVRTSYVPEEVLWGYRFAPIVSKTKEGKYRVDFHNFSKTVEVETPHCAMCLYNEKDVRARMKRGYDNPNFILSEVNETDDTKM
INS promoter inh: TRM-6 insulin promoter activity inhibition; inhibition, % at 2 µM; hit rate 0.9% among 130,000; TRM-6 cells, insulin promoter-eGFP reporter, imaging; reporter expression induced with tamoxifen;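 active = inhibition above the mean plus 3 SD, with well images judged a real hit on visual review, cut at about 60% in these data, passing the limit was not always enough; inconclusive = inhibition over the cutoff but images rejected on review; inactive = inhibition not above the cutoff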
ROMK retest: human ROMK channel modulation, retest confirmation | shares compounds with ROMK primary | hit rate 54% among 3,000 | normalized thallium flux (F/F0 slope) at 10 µM | ROMK thallium flux, fluorescence ratio; active compounds read low;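 active = Flux at 10 µM at least 3 SD below or above vehicle control mean in one or both replicates; inconclusive = no clear call, values can overlap the other calls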
A number is an active result; - = inactive; ? = inconclusive; . = not tested or not shown. The list is not random: actives were taken first. Their share in the collection is about 2.4%.

SMILES | bCat nuc transl | MT stabilize HCS | HSV augment | ROMK primary | INS promoter inh | ROMK retest
C=CCN1CCC2(C)c3cc(O)ccc3CC1C2C (stereo not drawn) | . | . | - | . | . | .
OCCN1C2CCC1CC(O)(c1ccc(F)cc1)C2 (stereo not drawn) | . | - | - | - | - | .
O=c1c(C=NCc2cccs2)c(O)n(C2CCCCC2)c(=O)n1C1CCCCC1 | . | - | - | - | - | .
CCOc1ccc(N2C(=O)NC(=O)/C(=C/c3cnc(SC)nc3)C2=O)cc1 | - | - | - | - | . | .
C[C@H]1CCCC(=O)CCCCCc2cc(O)cc(O)c2C(=O)O1 | - | - | - | . | - | 0.063
c1ccc2c(c1)CC1CNCc3cccc(c31)S2 (stereo not drawn) | - | - | - | -2.8 | - | 0.054
CCCCCSc1cc(O)c(C(CNC)C(C)C)cc1OC (stereo not drawn) | . | - | - | -3.2 | - | 0.057
CCOC(=O)c1c(C)n(Cc2ccc3c(c2)OCO3)c2ccc(O)cc12 | - | - | - | - | - | .
CCCCn1c(C)c(C(=O)OCC)c2c(CN3CCOCC3)c(O)ccc21 | - | - | . | -2.3 | - | 0.066
CN(C)c1ccc(-[n+]2c(-c3ccccc3)cc(-c3ccccc3)cc2-c2ccccc2)cc1 | - | - | - | -2.2 | . | 0.036
CCCCCSc1cc(OC)c(CCN(C)C)cc1OC | - | - | - | - | . | .
O=C1NC(=O)C(=Cc2cc3c(cc2[N+](=O)[O-])OCO3)C(=O)N1 | - | - | - | - | - | .
CN(C)c1ccc(N=Cc2c(O)n(CCC3=CCCCC3)c(=O)[nH]c2=O)cc1 | - | - | - | - | - | .
O=C1NC(=O)N(c2ccc3c(c2)OCO3)C(=O)/C1=C\c1ccc(N2CCCCC2)o1 | - | - | ? | . | . | 0.052
C=C(COC(=O)CCC(=O)O)CC1CC(O)[C@]2(C)OC3CC4OC5C[C@]6(C)O[C@]7(C)CCC8OC9C[C@]%10(C)OC%11C(C)=CC(=O)OC%11CC%10OC9C[C@@H](C)C8OC7CC6O[C@]5(C)C/C=C\C4OC3CC2O1 (stereo partly drawn) | - | . | - | . | . | -
CC(=O)c1ccc2c(c1)OCO2 | - | - | - | 3 | - | -
c1ccc(-c2cc(-c3ccccc3)[n+](-c3ccccc3)c(-c3ccccc3)c2)cc1 | - | . | - | -3.6 | . | 0.044
COc1ccc(CCC(C)NCCc2ccccc2)cc1 (stereo not drawn) | . | - | - | -3.9 | - | 0.062
Cc1nnc2n1-c1ccc(Cl)cc1C(c1ccccc1)=NC2 | - | . | . | . | . | .
CCCC1(CCC)C(=O)NC(=Nc2ccc(C)cc2)NC1=O | - | - | - | - | . | .
O=c1c(C=NCCN2CCNCC2)c(O)n(C2CCCCC2)c(=O)n1C1CCCCC1 | . | - | - | -3.7 | - | -
CC1=CC(=O)OC2CC3OC4C[C@@H](C)C5OC6CC7O[C@]8(C)C/C=C\C9OC%10CC%11OC(CC(C)CO)CC(O)[C@]%11(C)OC%10CC9OC8C[C@]7(C)O[C@]6(C)CCC5OC4C[C@]3(C)OC12 (stereo partly drawn) | - | - | - | . | . | .
CCN(CC)C(=O)c1ccc(NC(=O)Nc2ccccc2F)cc1 | - | - | - | . | . | .
OC1(c2ccc(F)cc2)CC2CCC(C1)N2Cc1nnnn1C1CCCCC1 (stereo not drawn) | . | - | . | -4.8 | - | 0.057
CC(C)CN1CCN(Cc2cccc3c2OCO3)CC1CCO (stereo not drawn) | - | - | - | - | . | .
SMILES | bCat nuc transl | MT stabilize HCS | HSV augment | ROMK primary | INS promoter inh | ROMK retest
O=c1[nH]c(=S)n(-c2ccc(Br)cc2)c(O)c1C=Nc1ccc(N2CCOCC2)cc1 | . | - | - | - | - | 0.064
CN1C2CCC1/C(=C/c1ccccn1)C(=O)/C2=C\c1ccccn1 | ? | - | - | -3.8 | - | 0.043
COc1ccc(CCNC2CCCCC2)cc1 | - | - | - | - | . | .
C[n+]1c(-c2ccccc2)cc(-c2ccc(Cl)cc2)cc1-c1ccccc1 | - | - | - | - | . | .
Cc1cccc(N2C(=O)NC(=O)/C(=C\c3cc(C)n(-c4sc5c(c4C#N)CCCC5)c3C)C2=O)c1C | - | - | ? | . | . | .
CCCCCc1nc2c(c(=O)c3ccccc3n2C)c(=O)n1C1CCCCCC1 | - | - | - | . | . | 0.053
O=c1[nH]c(=S)n(C2CCCCC2)c(O)c1/C=N/N1CCOCC1 | - | . | - | . | . | .
O=Cc1c(C(=O)O)n(Cc2ccc(Cl)cc2)c2ccccc12 | - | - | ? | . | - | 0.053
N#CSCC(=O)N1c2ccccc2CCc2ccccc21 | - | - | - | -3.9 | . | 0.046
CC1(C)C2([N+](=O)[O-])CN3CN(C2)CC1([N+](=O)[O-])C3 | - | - | - | - | . | .
Cc1cccc(N/N=C(\C(N)=O)C2=NC(C)(C)Cc3ccccc32)c1 | - | - | - | -3 | - | 0.059
CCOC(=O)c1c(-n2c(C)cc(C=C3C(=O)NC(=O)NC3=O)c2C)sc2c1CCCC2 | - | - | . | -4.7 | - | ?
O=c1[nH]sc2cc(F)ccc12 | - | - | - | -7.6 | - | 0.054
CC1(C)CC[C@]2(C)CC[C@]3(C)C4C[C@@H]5OO[C@@]6(O5)C(CCCC6(C)C)[C@]4(C)CC[C@@]3(C)C2C1 (stereo partly drawn) | . | . | - | . | . | .
O=C(N/N=C/c1c(O)n(Cc2ccco2)c(=O)[nH]c1=O)c1ccccc1O | - | . | - | - | . | .
CN1CCc2nc(N)c(C#N)c(-c3ccccc3)c2C1 | - | - | - | . | - | .
O=C(c1ccc2c3c(cccc13)CC2)C1CCCN(CC2CC2)C1 (stereo not drawn) | - | - | - | -3.3 | - | 0.06
CCOc1ccc(-c2c(C)n(-c3ccc(OCC)cc3)c3[n+]2CCCCC3)cc1 | - | . | - | . | . | 0.043
O=C1NC(=O)N(Cc2ccccc2Cl)C(=O)/C1=C/N1CCOCC1 | . | - | - | . | - | 0.06
CCN(CC)c1ccc(N=Cc2c(O)n(CCC3=CCCCC3)c(=O)[nH]c2=O)cc1 | - | - | . | -7.1 | - | 0.037
Cc1cccc(N2C(=O)NC(=O)/C(=C/c3cc4c(cc3[N+](=O)[O-])OCO4)C2=O)c1 | - | - | - | -2.8 | - | 0.056
CN1CCc2nc3sc(C#N)c(N)c3c(-c3cccs3)c2C1 | - | - | - | - | - | ?
CCCC(=O)N(C)C1=Nc2ccc(Cl)cc2C(c2ccccc2)=[N+]([O-])C1 | - | . | - | . | . | .
CCC1=CCN(CCc2c(C)[nH]c3ccccc23)CC1 | . | . | - | . | . | .
CC(=O)N1N=C(c2c(O)n(C)c(=O)n(C)c2=O)CC1c1ccccc1 (stereo not drawn) | - | . | - | . | . | .
SMILES | bCat nuc transl | MT stabilize HCS | HSV augment | ROMK primary | INS promoter inh | ROMK retest
C=CC1CN2CCC1CC2c1[nH]c2ccccc2c1CCO (stereo not drawn) | - | - | - | . | - | .
CCOP(=S)(OCC)N1CCOCCOCCN(P(=S)(OCC)OCC)CCOCCOCC1 | - | - | - | -2 | - | -
O=C(CN1CCCCC1)c1ccc2c(c1)OCO2 | - | . | - | - | . | .
Cc1ccccc1-n1c(/C=C/c2ccccn2)nc2ccccc2c1=O | - | . | - | . | . | .
Cc1ccccc1N1C(=O)NC(=O)/C(=C/c2ccc(N3CCOCC3)o2)C1=O | - | . | ? | . | . | .
CCC1CCCCN1CC(=O)c1ccc(OC(F)F)cc1 (stereo not drawn) | - | - | - | . | . | .

From PubChem BioAssay
